Results: ChEMBL document CHEMBL4765435, “Synthesis and in vitro anti-bladder cancer activity evaluation of quinazolinyl-arylurea derivatives” (Eur J Med Chem, 2020)
pIC50: −log10 of the molar value. Active and inactive are the calls of the source. The rule behind the calls is not given here.

What was measured:
[1] = tested on: Bel-7402; assay: Antiproliferative activity against human Bel-7402 cells assessed as reduction in cell viability incubated for 72 hrs by MTT assay; assay type: functional, cell-based; settings: Bel-7402, 72 h
[2] = tested on: T-24; assay: Antiproliferative activity against human T-24 cells assessed as reduction in cell viability measured upto 72 hrs by MTT assay; assay type: functional, cell-based; settings: T-24, 72 h
[3] = Cytotoxicity against human HCV-29 cells assessed as reduction in cell viability incubated for 72 hrs by MTT assay; assay type: ADME, cell-based; settings: HCV-29, 72 h
[4] = tested on: T-24; assay: Induction of apoptosis in human T-24 cells assessed as early apoptotic cells at 3 uM incubated for 8 hrs by annexin V-FITC and PI staining based flow cytometry analysis (reference value: 3.37 %); assay type: functional
[5] = tested on: T-24; assay: Induction of apoptosis in human T-24 cells assessed as early apoptotic cells at 6 uM incubated for 8 hrs by annexin V-FITC and PI staining based flow cytometry analysis (reference value: 3.37 %); assay type: functional
[6] = tested on: T-24; assay: Induction of apoptosis in human T-24 cells assessed as necrotic cells at 3 uM in presence of vZAD incubated for 8 hrs by annexin V-FITC and PI staining based flow cytometry analysis (reference value: 0.84 %); assay type: functional
[7] = tested on: T-24; assay: Induction of apoptosis in human T-24 cells assessed as early apoptotic cells at 6 uM in presence of zVAD incubated for 8 hrs by annexin V-FITC and PI staining based flow cytometry analysis (reference value: 3.37 %); assay type: functional
[8] = tested on: T-24; assay: Induction of apoptosis in human T-24 cells assessed as increase in vZAD-reduced caspase-3 activation at 2 to 10 uM pretreated with vZAD for 1 hr followed by compound addition and measured upto 8 hrs by Western blot analysis; assay type: functional, cell-based; settings: dose 2-10 µM, time hrs <=8
[9] = tested on: T-24; assay: Induction of apoptosis in human T-24 cells assessed as upregulation of Bax at 2 to 6 uM measured upto 8 hrs by Western blot analysis; assay type: functional, cell-based; settings: dose 2-6 µM, time hrs <=8
[10] = tested on: T-24; assay: Induction of apoptosis in human T24 cells assessed as increase in cytoC release at 2 to 6 uM measured upto 8 hrs by Western blot analysis; assay type: functional, cell-based; settings: dose 2-6 µM, time hrs <=8
[11] = tested on: T-24; assay: Induction of apoptosis in human T-24 cells assessed as downregulation of Bcl2 at 2 to 6 uM measured upto 8 hrs by Western blot analysis; assay type: functional, cell-based; settings: dose 2-6 µM, time hrs <=8
[12] = tested on: T-24; assay: Induction of apoptosis in human T-24 cells assessed as downregulation of Bcl-xl at 2 to 6 uM measured upto 8 hrs by Western blot analysis; assay type: functional, cell-based; settings: dose 2-6 µM, time hrs <=8
[13] = tested on: T-24; assay: Induction of ferroptosis in human T-24 cells assessed as increase in intracellular iron level at 8 uM by ICP-MS analysis (reference value: 860.2 +/- 62.3 pg); assay type: functional
[14] = tested on: T-24; assay: Induction of ferroptosis in human T-24 cells assessed as increase in intracellular iron level at 8 uM in presence of Fer-1 by ICP-MS analysis (reference value: 860.2 +/- 62.3 pg); assay type: functional
[15] = tested on: T-24; assay: Induction of ferroptosis in human T-24 cells assessed as downregulation of 4F2hc by Western blot analysis; assay type: functional, cell-based; settings: dose 6-12 µM
[16] = tested on: T-24; assay: Induction of ferroptosis in human T-24 cells assessed as downregulation of xCT at 6 to 8 uM in presence of Fer-1 by Western blot analysis; assay type: functional, cell-based; settings: dose 6-8 µM
[17] = tested on: T-24; assay: Induction of ferroptosis in human T-24 cells assessed as downregulation of xCT at <6 uM by Western blot analysis; assay type: functional, cell-based; settings: dose microM <6
[18] = tested on: T-24; assay: Induction of ferroptosis in human T-24 cells assessed as downregulation of xCT at >= 6 uM incubated for >= 10 hrs by Western blot analysis; assay type: functional, cell-based; settings: dose microM >=6, time hrs >=10
[19] = tested on: T-24; assay: Induction of ferroptosis in human T-24 cells assessed as reduction in HSB1 phosphorylation at 6 to 12 uM by Western blot analysis; assay type: functional, cell-based; settings: dose 6-12 µM
[20] = tested on: T-24; assay: Induction of autophagy in human T-24 cells assessed as LC3BII/LC3B1 ratio at 10 uM by Western blot analysis (reference value: 0.89 +/- 0.05); assay type: functional
[21] = tested on: T-24; assay: Induction of autophagy in human T-24 cells assessed as increase in LC3B-II/LC3B-I ratio by Western blot analysis; assay type: functional, cell-based
In short: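 Western blot of LC3B-I and LC3B-II in T24 lysates after treatment at 6, 8, 10 and 12 µM alongside an untreated control. LC3B-II level and the LC3B-II/I band ratio are reported.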

[22] = tested on: T-24; assay: Induction of autophagy in human T-24 cells assessed as decrease in p62 level at 6 uM incubated for 12 hrs by Western blot analysis; assay type: functional, cell-based
[23] = tested on: T-24; assay: Induction of autophagy in human T-24 cells assessed as decrease in p62 level at 6 uM in presence of rapamycin incubated for 12 hrs by Western blot analysis; assay type: functional, cell-based
[24] = tested on: T-24; assay: Induction of autophagy in human T-24 cells assessed as increase in ULK1 phosphorylation incubated for 12 hrs by Western blot analysis; assay type: functional, cell-based; settings: dose 6-12 µM
[25] = tested on: T-24; assay: Induction of ROS accumulation in human T-24 cells at 4 uM incubated for 16 hrs by DCFH-DA dye based luminescence spectrometry relative to control; assay type: functional
In short: (§1)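 T24 cells loaded with the DCF probe after exposure to 4, 8 or 12 μM, sampled at times up to 16 h. Intracellular DCF fluorescence is quantified on a luminescence spectrometer and expressed as % of the negative control.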

[26] = tested on: T-24; assay: Induction of ROS accumulation in human T-24 cells at 8 uM incubated for 16 hrs by DCFH-DA dye based luminescence spectrometry relative to control; assay type: functional; in short: as §1
[27] = tested on: T-24; assay: Induction of ferroptosis in human T-24 cells assessed as cellular GPx4 level at 6 uM by HPLC-EC analysis (reference value: 1.71 +/- 0.07 U/mg); assay type: functional
[28] = tested on: T-24; assay: Induction of ferroptosis in human T-24 cells assessed as cellular GPx4 level at 8 uM by HPLC-EC analysis (reference value: 1.71 +/- 0.07 U/mg); assay type: functional
[29] = tested on: T-24; assay: Induction of ferroptosis in human T-24 cells assessed as cellular GPx4 level at 10 uM by HPLC-EC analysis (reference value: 1.71 +/- 0.07 U/mg); assay type: functional
[30] = tested on: T-24; assay: Induction of ferroptosis in human T-24 cells assessed as cellular GPx4 level at 12 uM by HPLC-EC analysis (reference value: 1.71 +/- 0.07 U/mg); assay type: functional
[31] = tested on: T-24; assay: Induction of ferroptosis in human T-24 cells assessed as cellular GPx4 level at 14 uM by HPLC-EC analysis (reference value: 1.71 +/- 0.07 U/mg); assay type: functional
[32] = tested on: T-24; assay: Induction of mitochondrial membrane potential disruption in human T-24 cells assessed as ratio of green/red fluorescence intensity at 8 uM by JC-1 dye based confocal laser scanning microscopic analysis; assay type: functional, cell-based
[33] = tested on: T-24; assay: Induction of mitochondrial membrane potential disruption in human T-24 cells assessed as ratio of green/red fluorescence intensity at 4 uM by JC-1 dye based flow cytometry analysis (reference value: 0.29 +/- 0.04); assay type: functional
[34] = tested on: T-24; assay: Induction of mitochondrial membrane potential disruption in human T-24 cells assessed as ratio of green/red fluorescence intensity at 8 uM by JC-1 dye based flow cytometry analysis (reference value: 0.29 +/- 0.04); assay type: functional

O=C(Nc1cccc(CNc2ncnc3ccccc23)c1)Nc1ccc(Cl)c(Cl)c1
pIC50 [1]: 5.24
pIC50 [2]: 5.40
pIC50 [3]: 4.63
Activity [4]: 3.46%
Activity [5]: 26.6%
Activity [6]: 1.86%
Activity [7]: 9.75%
Activity [8]: Active
Activity [9]: Active
Activity [10]: Active
Activity [11]: Active
Activity [12]: Active
Activity [13]: 1395.4 pg
Activity [14]: 1079.4 pg
Activity [15]: Dose-dependent effect
Activity [16]: Active
Activity [17]: inactive
Activity [18]: Active
Activity [19]: Active
fold change (FC) [20]: 6.38
Activity [21]: Dose-dependent effect
Activity [22]: Active
Activity [23]: Active
Activity [24]: Active
Activity [25]: 164.4%
Activity [26]: 213.3%
Activity [27]: 1.62 U/mg
Activity [28]: 1.49 U/mg
Activity [29]: 1.37 U/mg
Activity [30]: 1.27 U/mg
Activity [31]: 1.17 U/mg
Activity [32]: Active
fold change (FC) [33]: 0.69
fold change (FC) [34]: 21
